HSP90 inh: HSP90 refolding inhibition in rabbit reticulocyte lysate. AID 1789. actives 0.91% (n = 290,000). luciferase refolding luminescence, 3 h. inhibition, % at 5.6 µM;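 active = inhibition above the screen-wide mean plus 3 SD, computed separately per campaign, cut at about 16% in these data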;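 also: 0% = DMSO wells and 100% = 60 µM geldanamycin wells; inhibitors lower the luminescence because luciferase stays unfolded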
PPC-1+TRAIL kill: PPC-1 cancer cell killing with TRAIL present; PPC-1 cells + TRAIL, ATPLite viability luminescence; cell killing (% activity), % at 4 µM or 5 µM; AID 1443; actives 0.41% (n = 220,000);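 active = cell killing above 50% in the first pass at 4 µM, then a duplicate retest at 5 µM averaging 50% or more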;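 also: plate controls were cells with TRAIL plus DMSO for no effect and medium-only wells lacking cells for full effect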
FLuc stim CS: affects firefly luciferase, flagging false hits in luciferase stimulation screens. ATPlite luciferase biochemical, luminescence, 10 min; 0 = ATP-free wells, 1 = DMSO control. activation factor at 10 µM. 200,000 tested, under 10 active. AID 1027;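 active = luciferase activation factor, scaled between plate controls, of at least 2 with compound at 10 µM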
Target sequence (P08659 whole entry, looked up): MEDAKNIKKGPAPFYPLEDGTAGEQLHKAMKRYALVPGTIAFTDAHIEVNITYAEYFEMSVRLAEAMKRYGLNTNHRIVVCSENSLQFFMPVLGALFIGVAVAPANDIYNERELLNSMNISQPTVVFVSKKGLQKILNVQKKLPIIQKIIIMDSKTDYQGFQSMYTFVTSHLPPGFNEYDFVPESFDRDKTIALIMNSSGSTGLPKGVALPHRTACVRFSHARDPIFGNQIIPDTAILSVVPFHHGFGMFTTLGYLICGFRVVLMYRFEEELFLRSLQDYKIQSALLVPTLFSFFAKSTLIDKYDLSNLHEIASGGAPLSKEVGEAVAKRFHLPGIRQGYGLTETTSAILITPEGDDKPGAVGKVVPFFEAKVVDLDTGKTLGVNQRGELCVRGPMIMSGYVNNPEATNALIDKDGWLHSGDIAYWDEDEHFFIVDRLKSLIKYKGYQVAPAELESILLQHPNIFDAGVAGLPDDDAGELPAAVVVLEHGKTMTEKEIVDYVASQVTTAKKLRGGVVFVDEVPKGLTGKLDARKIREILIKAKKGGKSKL
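Assay system: Luciferase/luciferin reagent mix; Medium: PBS as buffer for the ATP substrate; Dosing: test compounds dosed from 2 mM stocks in 100% DMSO; Times: 10 min, room temperature; Signal: luminescence from luciferase reaction; Read-out: luciferase activation; Controls: No-ATP low control, compound-free enzyme-plus-ATP high control.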
TRAIL sens C8: caspase-8 TRAIL sensitization; NB7+C8 cells + TRAIL, ATPlite viability luminescence; actives 1% (n = 360,000); inhibition (viability loss, TRAIL sensitization), % at 10 µM;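 active = compounds causing at least 50% loss of cell viability in the single-dose screen, relative to plate controls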
FLuc inhib CS: inhibits firefly luciferase, flagging false hits in luciferase inhibition screens; inhibition, % at 10 µM; ATPLite firefly luciferase biochemical luminescence, 10 min; P08659; actives 1.5% (n = 200,000);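 active = inhibition above about 50% when tested at 10 µM, limit read from the data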
* = called active by the depositor; / = no result given. A selection: hits, their analogues and other compounds. The true share with any hit is near 2%.

SMILES | HSP90 inh | PPC-1+TRAIL kill | FLuc stim CS | TRAIL sens C8 | FLuc inhib CS
Cc1ccccc1-c1nnc(SCC(=O)Nc2cccnc2Cl)o1 | / | / | / | 63.5* | /
N/C(=N\O)c1ccc(N2CCN(c3ncccc3C(F)(F)F)CC2)nc1 | -3.4 | 17.6 | / | 3.0 | /
C/C(=N\NC(=O)c1cccs1)c1ccc2ccccc2c1 | -2.8 | / | / | 12.9 | /
CC(=O)c1cccc(NC(=O)C2Cc3c(-c4ccc5c(c4)OCO5)ccnc3O2)c1 (stereo not drawn) | / | / | / | 3.0 | /
Cc1cccc(C)c1-n1nnnc1C1c2ccccc2C(=O)N1CCOc1ccccc1 (stereo not drawn) | / | / | / | -6.8 | /
CC1CCc2c(sc3nc(C(C)(C)C)nc(N4CCN(C(=O)CCl)CC4)c23)C1 (stereo not drawn) | 4.5 | / | / | 94.3* | /
COc1c(OC(C)=O)ccc(/C=C/c2ccc3cccc(OCc4ccccc4)c3n2)c1[N+](=O)[O-] | 14.4 | 20.6 | 0.8 | 49.4* | 18.1
C=Cc1ccc(Cn2c(C)c(C(=O)NCc3cccc(C(F)(F)F)c3)sc2=O)cc1 | / | / | / | 50.8* | /
COc1ccc(N(C(=O)Cc2cccs2)C(C(=O)NC2CCCC2)c2ccncc2)cc1 (stereo not drawn) | 2.8 | / | / | 5.3 | /
COC(=O)c1ccccc1NC(=O)c1cc(-c2ccc(O)cc2)on1 | -1.3 | -6.8 | 1.1 | 51.0* | -9.5
O=C(NCCN1CCOCC1)NC1(C(F)(F)F)Oc2ccc(Cl)cc2O1 (stereo not drawn) | -2.0 | 14.7 | 1 | 52.0* | -2.4
CCOC(=O)c1ccc(-c2ccc(/C=N/NC(=O)CN(c3ccccc3Br)S(C)(=O)=O)o2)cc1 | 16.4* | 19.2 | 1 | 21.8 | -3.5
CC1(C(=O)NS(=O)(=O)c2ccc(C#N)cc2)CCN1C(=O)C1(c2ccccc2)CCCC1 (stereo not drawn) | / | / | / | -13.8 | /
COc1ccc(C2=Cc3ccccc3C(CC(=O)C3CC3)N2c2ccc(-c3cc(OC)c(OC)c(OC)c3)cc2)cc1 (stereo not drawn) | / | / | / | -5.9 | /
O=C(NCCc1ccccc1)C(=O)NCc1ccncc1 | 1.7 | 12.6 | 0.5 | -5.3 | 50.1*
CCC(CC)C(=O)N1CC(=O)Nc2ccc(F)cc2C1c1ccccc1 (stereo not drawn) | -0.7 | / | / | 13.2 | /
O=C(c1ccccc1)c1cc(-c2ccccc2)on1 | -1.5 | 13.7 | 0.2 | 19.4 | 81.1*
CC1(C)CC(=O)C=C(c2ccc(-c3ccc4[nH]ccc4c3)cc2)C1=O | / | / | / | 70.1* | /
COc1ccc2sc(N(CCCN(C)C)C(=O)c3ccc(S(=O)(=O)N4CCc5ccccc5C4)cc3)nc2c1 | / | / | / | 93.1* | /
CCOc1ccc(C(=O)NCC(=O)OCC(=O)Nc2ccc(C)c(S(=O)(=O)N(C)C)c2)cc1 | -0.8 | 24.8 | 0.4 | 2.2 | 64.6*
Cc1sc2nc(C)n(/N=C/c3ccc(O)cc3)c(=O)c2c1C | 1.5 | -5.8 | 1 | 50.5* | -3.5
CCOC(=O)C1(C)CCCN(C(=O)c2cccs2)C1 (stereo not drawn) | / | / | / | -4.2 | /
O=C(N/N=C/c1sc2ccccc2c1O)c1cccc2ccccc12 | 5.5 | -4.2 | 0.9 | 48.3 | 10.2
O=c1c([N+](=O)[O-])cn(Cc2ccccc2)c(=O)n1Cc1ccccc1 | / | / | / | 18.5 | /
O=C(CC(=O)c1ccccc1)Nc1ccc2c(c1)OCCO2 | -0.2 | 19.5 | 0.6 | 28.1 | 41.5
SMILES | HSP90 inh | PPC-1+TRAIL kill | FLuc stim CS | TRAIL sens C8 | FLuc inhib CS
COC(=O)c1nn(-c2ccc(-c3ccccc3)cc2)cc1O | 12.6 | 6.7 | 0.2 | 58.1* | 80.1*
Cc1c(Cl)cn2c(=O)cc(CN3CCN(c4ccc(F)cc4)CC3)nc2c1Cl | 2.2 | 3.7 | 1 | / | -3.3
Cc1cc(O)c2c(c1)CC1C3CCC4CC(=O)CCC4(C)C3CC(=O)C21C (stereo not drawn) | / | / | / | -3.9 | /
O=C(N/N=C/c1cccnc1)C(O)(c1ccccc1)c1ccccc1 | 2.5 | -2.7 | 1.1 | -0.6 | -7.7
O=C(N/N=C/c1cccc2nccnc12)c1ccccc1O | -0.1 | 20.2 | / | 6.5 | /
Cc1cc(C(=O)NC2CCCCC2)c(C)n1-c1ccc(F)cc1 | -0.4 | 6.1 | 0.5 | 21.2 | 51.1*
N#Cc1ccc(NC(=O)Nc2ccc(Cl)cc2)cc1 | 1.8 | -0.2 | 1 | 57.8* | 3.9
N/C(=N\OC(=O)c1ccco1)c1cccnc1 | 1.9 | -12.5 | 0.7 | -0.5 | 26.4
O=C(COC(=O)c1ccc2ccccc2n1)c1ccccc1 | -0.6 | 21.1 | 0.4 | -1.9 | 60.0*
O=C(/C=C/Nc1ccc(Nc2ccccc2)cc1)c1cccs1 | 1.6 | 0.6 | 0.8 | 0.6 | 16.9
CCCc1c(-c2cccc(Br)c2)ncn1Cc1ccccc1OC | / | / | / | 12.1 | /
CCc1ccc(-c2nc(CCl)cs2)cc1 | 0.3 | -7.3 | 0.4 | 15.0 | 64.8*
CCn1cc(Cl)c(C(=O)Nc2ccc3c(c2)OCCO3)n1 | 3.7 | 48.2 | 0.3 | 52.0* | 73.8*
CN(C)/C=C/C(=O)c1cnc(-c2ccc(Cl)cc2)s1 | 4.9 | 7.2 | 0.5 | 29.1 | 53.4*
CC(C)S(=O)(=O)C1=NSC2=NC(=O)/C(=C\c3ccc(-c4ccccc4)o3)C(=N)N21 | 1.0 | 20.3 | 1 | -0.1 | -4.7
CC1=CC2C(C(O)CC3(C)C2CC(C)C32OCOC23COCO3)C2(C)C/C(=C\O)C(=O)C=C12 (stereo not drawn) | / | / | / | 93.7* | /
COc1ccc2c(c1)O/C(=C\c1sccc1C)C2=O | -1.9 | 13.6 | 0.1 | 10.7 | 85.5*
Cc1nc2ccc(C(=O)NCCc3c[nH]c4ccccc34)cn2c1N(C)C(=O)CCc1ccccc1 | / | / | / | -14.4 | /
Cc1noc(C)c1C(=O)N1CCC1(C)C(=O)NS(=O)(=O)c1ccc(F)cc1F (stereo not drawn) | / | / | / | -14.9 | /
Cc1ccc(C)c(-c2nc3ccc(N)cc3[nH]2)c1 | -1.7 | -39.0 | 1 | 25.1 | 0.8
CCOc1ccc(NC(=S)NC(=O)c2c(Br)cnn2C)c([N+](=O)[O-])c1 | -0.1 | 31.6 | 0.4 | 21.8 | 64.1*
CCC1CCCCN1Cc1nc(Cc2ccccc2Cl)no1 (stereo not drawn) | -1.4 | 0.4 | / | 85.2* | /
COc1ccc(Cn2c(/C=C/c3ccccc3)nc3ccccc32)cc1 | -1.8 | 26.5 | 0.5 | 47.5 | 50.2*
CSc1ccc(C(O)c2ncc(-c3ccccc3F)[nH]2)cc1 (stereo not drawn) | / | / | / | 5.2 | /
COc1ccc(S(=O)(=O)N2CCCCC2)cc1NC(=O)Cc1cccs1 | / | / | / | 5.4 | /
SMILES | HSP90 inh | PPC-1+TRAIL kill | FLuc stim CS | TRAIL sens C8 | FLuc inhib CS
COc1cccc(C(=O)CC(C#N)c2ccc(F)cc2)c1 (stereo not drawn) | -2.5 | / | / | 8.1 | /
Cc1ccc(NC(=O)Cn2c(O)c(N=NC(=O)c3cc4ccccc4cc3O)c3ccccc32)cc1 | 2.5 | 5.0 | 0.9 | 69.5* | 14.0
CC(=O)c1ccc(NC(=O)c2noc3c2CCC3)cc1 | 21.3* | 35.0 | 0.8 | 39.3 | 19.3
O=C(c1cccs1)c1no[n+]([O-])c1C(=O)c1cccs1 | 2.3 | 13.1 | 1 | 92.5* | 1.2
O=C(CCNC(=O)c1ccc(Br)cc1)NNC(=O)COc1ccccc1F | / | / | / | 11.4 | /
COc1ccc(/C=N/NS(=O)(=O)c2ccccc2)cc1OC(=O)c1ccc(C)cc1 | -0.1 | -0.1 | 1 | -10.6 | -4.5
COc1ccc(NS(=O)(=O)c2cccc(C(=O)N3CCN(c4ccccc4O)CC3)c2)cc1 | / | / | / | 9.9 | /
Clc1ccc(Nc2ncnc3c2cnn3-c2ccccc2)cc1 | -5.4 | 15.7 | 1 | 26.9 | -4.2
CSc1ccccc1-c1nnc(-c2ccc(Cl)cc2Cl)o1 | 2.2 | 24.2 | 0.4 | 45.4 | 59.5*
CCCNC(=O)C1(C)CCN(C(=O)c2ccc3snnc3c2)C1 (stereo not drawn) | / | / | / | 8.9 | /
NC(C(=O)O)C1ON=C(Cl)C1O (stereo not drawn) | / | / | / | 77.6* | /

Bioassay records as filed in PubChem.
